Source: ChEMBL document CHEMBL4819149, “A facile reaction to access novel structural sulfonyl-hybridized imidazolyl ethanols as potential DNA-targeting antibacterial agents” (Bioorg Med Chem Lett, 2021)
Converted amounts (≈) assume the structure as drawn. The source made the active and inactive calls. No cut-off for these calls is given here.

Experiments:
[1] = system: Staphylococcus aureus; assay: Antibacterial activity against methicillin-resistant Staphylococcus aureus assessed as bacterial growth inhibition by broth microdilution method; assay type: functional
In short: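 MIC read by micro broth dilution; values given in μg/mL.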

[2] = system: Enterococcus faecalis; assay: Antibacterial activity against Enterococcus faecalis assessed as bacterial growth inhibition by broth microdilution method; assay type: functional
In short: (§1)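 MIC values reported in µg/mL, determined by broth microdilution in microdilution plates.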

[3] = system: Staphylococcus aureus; assay: Antibacterial activity against Staphylococcus aureus assessed as bacterial growth inhibition by broth microdilution method; assay type: functional; in short: as §1
[4] = system: Staphylococcus aureus; assay: Antibacterial activity against Staphylococcus aureus ATCC 25923 assessed as bacterial growth inhibition by broth microdilution method; assay type: functional; in short: as §1
[5] = system: Staphylococcus aureus; assay: Antibacterial activity against Staphylococcus aureus ATCC 29213 assessed as bacterial growth inhibition by broth microdilution method; assay type: functional; in short: as §1
[6] = system: Klebsiella pneumoniae; assay: Antibacterial activity against Klebsiella pneumonia assessed as bacterial growth inhibition by broth microdilution method; assay type: functional; in short: as §1
[7] = system: Pseudomonas aeruginosa; assay: Antibacterial activity against Pseudomonas aeruginosa ATCC 27853 assessed as bacterial growth inhibition by broth microdilution method; assay type: functional; in short: as §1
[8] = system: Pseudomonas aeruginosa; assay: Antibacterial activity against Pseudomonas aeruginosa assessed as bacterial growth inhibition by broth microdilution method; assay type: functional; in short: as §1
[9] = system: Acinetobacter baumannii; assay: Antibacterial activity against Acinetobacter baumannii assessed as bacterial growth inhibition by broth microdilution method; assay type: functional; in short: as §1
[10] = system: Escherichia coli; assay: Antibacterial activity against Escherichia coli assessed as bacterial growth inhibition by broth microdilution method; assay type: functional; in short: as §1
[11] = system: Escherichia coli; assay: Antibacterial activity against Escherichia coli ATCC 25922 assessed as bacterial growth inhibition by broth microdilution method; assay type: functional; in short: as §1
[12] = system: DNA; assay: Binding affinity to DNA (unknown origin) assessed as hypochromic shift by UV-vis spectrophotometric analysis; assay type: nucleic-acid assay
In short: (§2)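 DNA UV-vis absorption spectra were recorded with increasing test compound concentration, following the 260 nm peak intensity and position. Hypochromism was judged by comparing the summed absorbance of free DNA and free compound with the measured absorbance of the compound-DNA complex.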

[13] = system: Calf thymus DNA; assay: Binding affinity to calf thymus DNA assessed as DNA intercalation by competitive neutral red dye displacement based UV-Vis absorbance analysis; conditions: Bos taurus
In short: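 Neutral red (NR) competition: absorbance around 530 nm was followed with test compound and increasing calf thymus DNA, compared against free NR titrated with increasing calf thymus DNA.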

[14] = system: DNA; assay: Binding affinity to methicillin-resistant Staphylococcus aureus DNA assessed as DNA intercalation by competitive neutral red dye displacement based UV-Vis absorbance analysis; assay type: nucleic-acid assay
[15] = Cytotoxicity against human […] assessed as reduction in cell viability at 100 ug/ml by MTT assay; assay type: cell-based; conditions: dose 100 µg/ml
In short: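 Endothelial […] were exposed to a range of compound concentrations up to 100 µg/mL, and viability was read by MTT assay.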

[16] = system: Staphylococcus aureus; assay: Antibacterial activity against methicillin-resistant Staphylococcus aureus measured after 13 passages by broth microdilution method; assay type: functional, organism-based
[17] = system: Staphylococcus aureus; assay: Potency index, ratio of sulfathiazole MIC to test compound MIC for methicillin-resistant Staphylococcus aureus assessed as bacterial growth inhibition by broth microdilution method; assay type: functional
[18] = system: Staphylococcus aureus; assay: Potency index, ratio of norfloxacin MIC to test compound MIC for methicillin-resistant Staphylococcus aureus assessed as bacterial growth inhibition by broth microdilution method; assay type: functional
[19] = system: Enterococcus faecalis; assay: Potency index, ratio of sulfathiazole MIC to test compound MIC for Enterococcus faecalis assessed as bacterial growth inhibition by broth microdilution method; assay type: functional
[20] = system: DNA; assay: Binding affinity to DNA (unknown origin) assessed as increase in maximum absorption peak of DNA at 260 nm by UV-vis spectrophotometric analysis; assay type: nucleic-acid assay; in short: as §2
[21] = system: DNA; assay: Binding affinity to DNA (unknown origin) assessed as red shift in absorption maxima by UV-vis spectrophotometric analysis; assay type: nucleic-acid assay; in short: as §2

Row | SMILES | MIC [1] [mg/L] | MIC [2] [mg/L] | MIC [3] [mg/L] | MIC [4] [mg/L] | MIC [5] [mg/L] | MIC [6] [mg/L] | MIC [7] [mg/L] | MIC [8] [mg/L] | MIC [9] [mg/L] | MIC [10] [mg/L] | MIC [11] [mg/L] | other results
1 | CCCc1nccn1C(CO)CS(=O)(=O)c1ccc(N)cc1 (stereo not drawn) | 8 (≈ 24.7 µM) | 32 (≈ 98.9 µM) | 128 (≈ 396 µM) | 64 (≈ 198 µM) | 128 (≈ 396 µM) | 128 (≈ 396 µM) | 32 (≈ 98.9 µM) | 256 (≈ 792 µM) | 32 (≈ 98.9 µM) | 64 (≈ 198 µM) | 64 (≈ 198 µM) | 
2 | CCc1nccn1C(CO)CS(=O)(=O)c1ccc(N)cc1 (stereo not drawn) | 16 (≈ 51.7 µM) | 16 (≈ 51.7 µM) | 64 (≈ 207 µM) | 64 (≈ 207 µM) | 64 (≈ 207 µM) | 128 (≈ 414 µM) | 32 (≈ 103 µM) | 256 (≈ 827 µM) | 64 (≈ 207 µM) | 64 (≈ 207 µM) | 32 (≈ 103 µM) | 
3 | Nc1ccc(S(=O)(=O)CC(CO)n2cnc(I)c2)cc1 (stereo not drawn) | 64 (≈ 157 µM) | 256 (≈ 629 µM) | 64 (≈ 157 µM) | 64 (≈ 157 µM) | 64 (≈ 157 µM) | 256 (≈ 629 µM) | 32 (≈ 78.6 µM) | 256 (≈ 629 µM) | 64 (≈ 157 µM) | 64 (≈ 157 µM) | 32 (≈ 78.6 µM) | 
4 | CC(=O)Nc1ccc(S(=O)(=O)CC(CO)n2cnc(Br)c2)cc1 (stereo not drawn) | 8 (≈ 19.9 µM) | 8 (≈ 19.9 µM) | 64 (≈ 159 µM) | 64 (≈ 159 µM) | 32 (≈ 79.5 µM) | 256 (≈ 636 µM) | 32 (≈ 79.5 µM) | 256 (≈ 636 µM) | 64 (≈ 159 µM) | 64 (≈ 159 µM) | 32 (≈ 79.5 µM) | 
5 | CCc1nc(C)cn1C(CO)CS(=O)(=O)c1ccc(NC(C)=O)cc1 (stereo not drawn) | 4 (≈ 10.9 µM) | 16 (≈ 43.8 µM) | 64 (≈ 175 µM) | 128 (≈ 350 µM) | 32 (≈ 87.6 µM) | 128 (≈ 350 µM) | 32 (≈ 87.6 µM) | 128 (≈ 350 µM) | 64 (≈ 175 µM) | 64 (≈ 175 µM) | 32 (≈ 87.6 µM) | Activity [12]: Active; Activity [13]: inactive; Activity [14]: Active; Activity [15]: Non-Toxic; Activity [16]: Active; Ratio [17]: 16; Ratio [18]: 2; Ratio [19]: 32; Activity [20]: Active; Activity [21]: Active
6 | CCc1nccn1C(CO)CS(=O)(=O)c1ccc(NC(C)=O)cc1 (stereo not drawn) | 32 (≈ 91.1 µM) | 32 (≈ 91.1 µM) | 64 (≈ 182 µM) | 64 (≈ 182 µM) | 16 (≈ 45.5 µM) | 128 (≈ 364 µM) | 64 (≈ 182 µM) | 256 (≈ 728 µM) | 16 (≈ 45.5 µM) | 64 (≈ 182 µM) | 32 (≈ 91.1 µM) | 
7 | CCn1cc(C(=O)O)c(=O)c2cc(F)c(N3CCNCC3)cc21 [NORFLOXACIN] | 8 (≈ 25.1 µM) | 256 (≈ 802 µM) | 8 (≈ 25.1 µM) | 1 (≈ 3.13 µM) | 1 (≈ 3.13 µM) | 256 (≈ 802 µM) | 16 (≈ 50.1 µM) | 256 (≈ 802 µM) | 8 (≈ 25.1 µM) | 512 (≈ 1600 µM) | 512 (≈ 1600 µM) | Activity [16]: inactive
8 | Cc1cn(C(CO)CS(=O)(=O)c2ccc(N)cc2)cn1 (stereo not drawn) | 8 (≈ 27.1 µM) | 16 (≈ 54.2 µM) | 64 (≈ 217 µM) | 32 (≈ 108 µM) | 64 (≈ 217 µM) | 32 (≈ 108 µM) | 32 (≈ 108 µM) | 128 (≈ 433 µM) | 16 (≈ 54.2 µM) | 64 (≈ 217 µM) | 64 (≈ 217 µM) | 
9 | Cc1nc(I)cn1C(CO)CS(=O)(=O)c1ccc(N)cc1 (stereo not drawn) | 32 (≈ 76 µM) | 64 (≈ 152 µM) | 64 (≈ 152 µM) | 64 (≈ 152 µM) | 64 (≈ 152 µM) | 64 (≈ 152 µM) | 32 (≈ 76 µM) | 128 (≈ 304 µM) | 32 (≈ 76 µM) | 128 (≈ 304 µM) | 32 (≈ 76 µM) | 
10 | CCc1nc(C)cn1C(CO)CS(=O)(=O)c1ccc(N)cc1 (stereo not drawn) | 16 (≈ 49.5 µM) | 16 (≈ 49.5 µM) | 64 (≈ 198 µM) | 64 (≈ 198 µM) | 128 (≈ 396 µM) | 128 (≈ 396 µM) | 32 (≈ 98.9 µM) | 128 (≈ 396 µM) | 64 (≈ 198 µM) | 64 (≈ 198 µM) | 32 (≈ 98.9 µM) | 
11 | Nc1ccc(S(=O)(=O)CC(CO)n2cnc(Br)c2)cc1 (stereo not drawn) | 16 (≈ 44.4 µM) | 64 (≈ 178 µM) | 64 (≈ 178 µM) | 64 (≈ 178 µM) | 64 (≈ 178 µM) | 256 (≈ 711 µM) | 32 (≈ 88.8 µM) | 256 (≈ 711 µM) | 64 (≈ 178 µM) | 64 (≈ 178 µM) | 32 (≈ 88.8 µM) | 
12 | CC(=O)Nc1ccc(S(=O)(=O)CC(CO)n2ccnc2C(C)C)cc1 (stereo not drawn) | 16 (≈ 43.8 µM) | 32 (≈ 87.6 µM) | 128 (≈ 350 µM) | 64 (≈ 175 µM) | 16 (≈ 43.8 µM) | 64 (≈ 175 µM) | 64 (≈ 175 µM) | 256 (≈ 700 µM) | 32 (≈ 87.6 µM) | 64 (≈ 175 µM) | 64 (≈ 175 µM) | 
